# High-throughput results (PubChem BioAssay)
# GRK2 inh: inhibitors of human GRK2 displacing RNA aptamer; P25098; bead flow cytometry, FAM-aptamer displacement from GRK2; inhibition of aptamer binding, % at 10 µM; 330,000 compounds, 0.59% hits; AID 488847;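 active = inhibition of aptamer binding above 40%, roughly 3 SD of noise, on plates passing a quality check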;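 note: median bead fluorescence of bound FAM aptamer so fluorescent compounds give negative values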
# DAGLB inh: blocks human DAGLB lipase activity; Q8NCG7; HEK293T DAGLB membrane lysate, EnzChek fluorogenic substrate; inhibition, % at 5.17 µM; 340,000 compounds, 0.059% hits; AID 504411; in the data active = inhibition above about 34%;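 note: 0% = enzyme with vehicle and 100% = wells lacking enzyme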
# DNA FID counter: fluorescent intercalator displacement, NS3 helicase counter-screen; DNA fluorescent intercalator displacement, fluorescence; inhibition, % at 7.9 µM; 290,000 compounds, 0.17% hits; in the data active = inhibition above about 37%;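 note: 0% = vehicle and 100% = reference compound; higher means more ethidium bromide displaced from hairpin DNA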
# NS3 helicase inh: blocks Hepatitis C virus NS3 helicase unwinding. NS3 helicase DNA unwinding, Cy5 molecular beacon fluorescence. inhibition, % at 10.9 µM. 290,000 compounds, 0.56% hits. AID 1800;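 active = inhibition above the mean of all tested compounds plus 3 SD, set per campaign, cut at about 35% in these data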;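 note: 0% = DMSO wells and 100% = thioflavine S control wells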
#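 assay system = NS3 helicase fragment of HCV | buffer or medium = MOPS pH 6.5, MgCl2, DTT, Tween20, BSA | timing = 60 min unwinding reaction at 25 °C after ATP addition | signal = Cy5 beacon fluorescence read at start and 1 h | read-out basis = % inhibition of unwinding | control set = low DMSO, high thioflavine S at 110 µM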
# HCV core dimer: HCV core protein dimerization inhibition; TR-FRET GST/Flag-core106 dimerization, 1536-well; inhibition, % at 5 µM; 300,000 compounds, 0.33% hits;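 active = inhibition above the mean of all tested compounds plus 3 SD, set per screening campaign, cut at about 45% in these data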
#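 Material: GST/Flag-tagged HCV core106 proteins. Incubation: 4 h, 22.5 °C incubation. Read-out basis: inhibition (%) from 671 over 617 nm ratio. Measured by: TR-FRET, excitation 340 nm, emission 617 and 671 nm.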
# GPR7 antagonist: antagonists of human GPR7 (neuropeptides B/W receptor 1). P48145. GPR7-expressing cells, fluorescence antagonist assay. inhibition, % at 4.4 µM. 290,000 compounds, 1.1% hits. AID 1861; in the data active = inhibition above about 16%, passing the limit was not always enough;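 note: cells stimulated with the agonist NPW; 0% = agonist with vehicle and 100% = vehicle without agonist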
# Target sequence (P48145 whole entry, looked up): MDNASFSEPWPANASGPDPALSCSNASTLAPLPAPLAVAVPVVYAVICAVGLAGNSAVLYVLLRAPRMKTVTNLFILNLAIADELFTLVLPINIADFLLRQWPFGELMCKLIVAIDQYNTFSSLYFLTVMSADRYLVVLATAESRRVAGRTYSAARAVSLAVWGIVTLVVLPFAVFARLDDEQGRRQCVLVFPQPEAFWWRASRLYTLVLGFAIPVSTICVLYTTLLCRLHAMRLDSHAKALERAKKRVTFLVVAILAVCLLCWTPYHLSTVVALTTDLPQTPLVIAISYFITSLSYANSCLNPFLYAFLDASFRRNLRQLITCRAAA
# * marks the source's active call; other numbers are inactive results; i = inactive; . = not tested or not shown. Shown are actives, neighbours in structure and some others; about 2.2% of the full set was active somewhere.
SMILES,GRK2 inh,DAGLB inh,DNA FID counter,NS3 helicase inh,HCV core dimer,GPR7 antagonist
COC(=O)CCCC(=O)N1CCCC(CNS(=O)(=O)c2ccc(OC)cc2)C1 (stereo unspecified),0.0,-0.1,-19.2,16.6,0.3,-11.0
NS(=O)(=O)c1ccc(NC(=O)c2cccc3cc4ccccc4nc23)cc1,.,5.8,.,.,.,.
COCC(C)n1c(SCC(=O)NC(=O)NC2CCCC2)nc2ccccc2c1=O (stereo unspecified),2.0,-0.7,.,.,.,.
Cc1ccc(N(Cc2ccccc2)C(=O)CSC(C)C(=O)Nc2cc(C)on2)cc1 (stereo unspecified),.,-4.0,.,.,.,.
Cc1nc(-c2ccccc2)cc(N2CCCC2)n1,0.0,0.6,-2.4,0.2,-0.3,2.0
Cc1ccccc1Nc1nnc(SCC(=O)NCC2CCCO2)s1 (stereo unspecified),1.0,-0.9,.,.,.,.
COc1ccc(-n2c(-c3ccccc3)nc(=S)c3c2CCCC3)cc1,0.0,-1.5,-17.9,-0.9,77.1*,2.3
COc1ccc(Cl)cc1N1C(=O)C2CCCN2C1c1ccc(F)c(F)c1 (stereo unspecified),0.0,2.3,-2.6,4.4,4.2,16.4*
COc1ccc(S(=O)(=O)N(C)C[C@@H]2OCc3cn(nn3)CCCC(=O)N([C@@H](C)CO)C[C@H]2C)cc1,.,2.5,.,.,.,.
CCc1c(O)cc(=O)n(-c2ccccc2)c1-c1ccccc1,6.0,4.9,-24.1,14.3,55.3*,-2.6
CCOC(=O)c1c(CC(C)C)csc1NC(=O)COC(=O)c1cnc(C)cn1,.,-2.2,.,.,.,.
Cc1cc(C)n2c(Nc3ccc4c(c3)OCCO4)c(-c3ccco3)nc2n1,.,.,-17.3,60.4*,.,12.9
O=C(NCc1cccnc1)/C(=C\c1ccc(-c2ccc(Cl)c(Cl)c2)o1)S(=O)(=O)c1ccccc1,0.0,10.6,-16.6,-22.4,0.9,30.7*
Cc1csc(NC(=O)CCc2nc3ccccc3s2)n1,0.0,1.4,-12.0,0.7,55.4*,-14.8
CCN1C(=O)[C@H]2[C@@H](c3ccc(Cl)cc3)N3C(=O)CN(CCOC)C(=O)[C@@]3(Cc3ccccc3)[C@H]2C1=O,0.0,0.8,-7.9,9.5,11.2,-6.5
Cc1ccc(CNS(=O)(=O)c2ccc3c(c2)n(C)c(=O)n3C)cc1,0.0,-0.3,-9.1,6.6,0.0,-6.9
CCCn1c(CCC(=O)O)ccc1-c1ccc(OC)cc1,1.0,-2.6,-19.2,21.1,46.0*,29.4
Cc1ccc(C)c(S(=O)(=O)N2CCCC2CNC(=O)C(=O)NCC2CCCO2)c1 (stereo unspecified),0.0,2.2,.,.,3.0,.
C[C@H]1CN([C@@H](C)CO)C(=O)CCCn2nncc2CO[C@H]1CN(C)S(=O)(=O)c1ccc2c(c1)OCCCO2,.,-4.0,.,.,.,.
Cc1cc(C)cc(-n2ccnc2SCC(=O)O)c1,0.0,-0.8,-6.9,0.0,-1.4,29.6*
CN(C)CCCN(C(=O)c1ccc([N+](=O)[O-])s1)c1nc2cc3c(cc2s1)OCCO3,71.0*,2.0,29.8,-16.2,-6.5,2.3
CCCCSCCCNC(=O)c1ccc(CS(=O)(=O)c2ccccc2OC)o1,11.0,2.0,-38.1,-10.8,6.7,-7.4
Cc1ccc(-c2cc(C(=O)Nc3ccccn3)c3ccccc3n2)o1,6.0,0.8,-2.4,22.4,64.3*,4.3
CC(=O)c1ccc(N(CC(=O)NC2CCCC2)C(=O)c2ccc(C)s2)cc1,2.0,-1.6,-18.8,-4.3,-6.6,20.8*
O=C(CC1CCCC1)N1CCN(S(=O)(=O)c2cccc(Br)c2)CC1,.,-3.8,.,.,.,.
SMILES,GRK2 inh,DAGLB inh,DNA FID counter,NS3 helicase inh,HCV core dimer,GPR7 antagonist
O=S(=O)(Nc1ncnc2sc3c(c12)CCC3)c1ccc(Cl)s1,0.0,7.5,-29.2,22.9,46.6*,10.4
CCOc1cc(NC(=O)c2cnccn2)c(OCC)cc1NC(=O)c1cccc(F)c1,68.0*,.,3.5,-3.5,3.8,-0.6
O=C(CCCCn1c(=O)[nH]c2ccsc2c1=O)NCc1ccc2c(c1)OCO2,2.0,3.7,-8.1,-3.0,0.8,11.2
COc1cccc(-n2nnc(S(=O)(=O)c3ccc(C)cc3)c2N)c1,0.0,-2.8,-8.6,-2.8,4.9,19.3
O=C(CSc1ncc(-c2ccc(F)cc2)n1Cc1ccco1)Nc1ccc2c(c1)OCO2,1.0,-2.3,-8.4,-15.8,0.0,29.3*
CC(=O)Oc1ccc(-c2csc(Nc3ccc(S(N)(=O)=O)cc3)n2)cc1,1.0,1.0,-7.3,-5.8,-7.8,-6.4
CCOc1ccccc1N1CCN(c2nc3ccccc3nc2C(C#N)C(=O)OC)CC1 (stereo unspecified),1.0,2.6,0.2,-1.2,12.4,-10.3
CC(=O)[C@H]1[C@@H]2C(=O)N(c3cccc(Cl)c3)C(=O)[C@@H]2[C@H]2c3ccccc3C=CN21,3.0,-0.6,-10.1,16.6,58.4*,-4.8
CN(C(=O)CSc1nnnn1-c1ccccc1)C1CCS(=O)(=O)C1 (stereo unspecified),4.0,-1.2,-2.0,-13.2,-6.5,19.0*
CCn1c(=O)c(C(=O)CN2CCc3ccccc32)c(N)n(Cc2ccccc2)c1=O,0.0,3.1,-21.6,-3.0,50.9*,-0.3
CN(C)CCCN(C(=O)CCc1ccccc1)c1nc2c(F)cccc2s1,0.0,-3.9,34.9,-81.0,-5.3,20.6*
c1ccc(CNc2nc(NCc3ccccc3)c3ccccc3n2)cc1,.,-11.2,22.0,-39.2,-2.1,74.1*
N#Cc1c(Sc2ncc(C(F)(F)F)cc2Cl)nsc1C/C=N\OCc1c(F)cccc1Cl,0.0,-5.8,0.0,21.9,54.2*,-10.1
CCOc1cc(C2NC(=O)CCC2[N+](=O)[O-])cc(Br)c1OC (stereo unspecified),0.0,-1.1,-3.0,-9.1,-1.5,-17.2
CCN(CC)c1ccc(S(=O)(=O)N2CCOCC2)cc1NC(=O)C1CC1,3.0,0.0,.,.,.,.
O=C(Cn1cnc([N+](=O)[O-])c1)Nc1ccccc1C(F)(F)F,2.0,-0.1,-3.4,10.0,3.4,-16.2
O=C(Nc1ccc(S(=O)(=O)Nc2nccs2)cc1)c1ccc(N2C(=O)c3ccccc3C2=O)cc1,0.0,4.1,2.8,29.3,53.7*,7.2
C(=N\n1c2ccccc2c2ccccc21)/c1ccccc1,0.0,-8.9,2.9,-5.6,-3.5,-5.5
Cc1c(Br)cc(C(=O)NCc2ccco2)c(C)c1C,2.0,-0.5,-11.5,17.6,48.5*,1.6
CC(C)C(=O)N1CCN(c2ccccc2NC(=S)NC(=O)Cc2ccccc2)CC1,3.0,-2.8,-44.3,0.9,18.1,2.2
Cc1noc(C)c1COC(=O)Cc1ccc(Br)cc1,0.0,-1.6,-1.2,-2.1,-6.0,-3.0
COc1ccc(/C=C/C(=O)c2cc(F)ccc2OC(=O)c2ccccc2OC)cc1OC,.,-0.7,-28.5,-15.2,.,16.5*
